Measured values published in ChEMBL document CHEMBL1938394, “Time-dependent slowly-reversible inhibition of monoamine oxidase A by N-substituted 1,2,3,6-tetrahydropyridines” (Bioorg Med Chem, 2011).

Tests used:
[1] = biological target: T1, Amine oxidase [flavin-containing] A (Homo sapiens, UniProt P21397); test: Uncompetitive inhibition of human recombinant MAO-A assessed as dissociation constant for enzyme-inhibitor complex by Lineweaver-Burk plot analysis
T1 sequence (P21397 whole entry): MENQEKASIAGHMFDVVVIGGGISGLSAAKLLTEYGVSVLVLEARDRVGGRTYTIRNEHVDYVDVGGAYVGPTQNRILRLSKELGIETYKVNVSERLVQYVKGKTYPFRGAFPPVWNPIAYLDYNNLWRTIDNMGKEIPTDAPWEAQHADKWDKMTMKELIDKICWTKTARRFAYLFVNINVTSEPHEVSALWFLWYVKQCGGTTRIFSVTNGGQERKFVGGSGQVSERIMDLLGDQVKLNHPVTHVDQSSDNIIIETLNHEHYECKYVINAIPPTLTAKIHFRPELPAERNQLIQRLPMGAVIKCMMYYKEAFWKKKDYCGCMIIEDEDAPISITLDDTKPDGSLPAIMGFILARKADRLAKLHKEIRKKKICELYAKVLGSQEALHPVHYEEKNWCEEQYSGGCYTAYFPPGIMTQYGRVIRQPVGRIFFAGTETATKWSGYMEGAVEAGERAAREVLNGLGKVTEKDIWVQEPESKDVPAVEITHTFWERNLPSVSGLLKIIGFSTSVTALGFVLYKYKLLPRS
Procedure, shortened: (§1)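 Human recombinant MAO-A (0.005 mg/mL) in 0.1 M sodium phosphate pH 7.4 made isotonic with NaCl, 37 °C, 30 min. Initial oxidation rates at four kynuramine levels (50–150 µM) without or with four inhibitor concentrations (range per compound, 5–1000 µM). Ki from Lineweaver–Burk plots and replots by linear regression; triplicate.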

[2] = biological target: T1, Amine oxidase [flavin-containing] A; test: Inhibition of human recombinant MAOA expressed in insect cells assessed as oxidation of kynuramine substrate at 500 uM measured after additional substrate added after 90 mins incubation; details: 1.5 h
Procedure, shortened: (§2)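 Recombinant human MAO-A incubated with kynuramine, with or without inhibitor. Product formation followed over time. A second equivalent of substrate (150 µM kynuramine) added at 90 min and fresh enzyme added at 120 min.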

Mus musculus [3] = test: Neurotoxicity in C57BL/6J mouse assessed as effect on dopamine level at 25 mg/kg, sc by HPLC analysis; assay type: toxicity, organism-based; set-up: dose 25 mg/kg, route subcutaneous; details: in vivo
Procedure, shortened: (§3)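 Female C57BL/6J mice aged 3–4 months, single sc dose, 0.9% saline vehicle, killed 72 h later. Striata homogenised in ice-cold 0.2 M perchloric acid with dihydroxybenzylamine internal standard. Amines measured by C18 reverse-phase HPLC with electrochemical detection, mobile phase pH 3.0.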

[4] = biological target: T1, Amine oxidase [flavin-containing] A; test: Inhibition of human recombinant MAOA expressed in insect cells using kynuramine substrate after 60 mins
[5] = biological target: T1, Amine oxidase [flavin-containing] A; test: Inhibition of human recombinant MAOA expressed in insect cells assessed as oxidation of kynuramine substrate at 500 uM up to 90 mins; details: 1.5 h; procedure, shortened: as §2
[6] = biological target: T1, Amine oxidase [flavin-containing] A; test: Inhibition of human recombinant MAOA expressed in insect cells assessed as formation of 4-hydroxyquinoline at 500 uM preincubated for 1 hr before kynuramine substrate measured after 1 hr in presence of sodium borohydride
Procedure, shortened: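 MAO-A preincubated 60 min at 37 °C with inhibitor, no substrate. Then 5 µL of 300 mM NaBH4 added and held 15 min at 0 °C. Dialysed overnight at 0 °C against 0.1 M isotonic phosphate buffer pH 7.4. Residual activity: 4-hydroxyquinoline formation at 310 nm with 150 µM kynuramine, 60 min, 37 °C; n = 3.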

Homo sapiens = species: Homo sapiens; test: Selectivity index, ratio of IC50 for human recombinant MAOB to IC50 for human recombinant MAOA
Procedure, shortened: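 MAO-A (0.005 mg/mL; 150 μM kynuramine, 60 min, 37 °C, […]) and MAO-B (0.01 mg/mL; 1000 μM benzylamine, 30 min, 37 °C, perchloric acid stop, benzaldehyde by HPLC-UV at 254 nm) in isotonic 0.1 M phosphate pH 7.4. Inhibitor 0–7000 μM. IC50s from sigmoidal log curves in triplicate. SI = MAO-B IC50 / MAO-A IC50.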

Mus musculus [7] = test: Neurotoxicity in C57BL/6J mouse assessed as reduction of striatal tyrosine hydroxylase level at 25 mg/kg, sc after 72 hrs by ELISA; assay type: toxicity, organism-based; set-up: dose 25 mg/kg, route subcutaneous; details: in vivo
Procedure, shortened: (§4)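 Female C57BL/6J mice aged 3–4 months, single sc dose, 0.9% saline vehicle, killed 72 h post-dose. Striatum homogenised in hot 1% SDS. GFAP or TH measured by detergent-based sandwich ELISA.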

[8] = biological target: T1, Amine oxidase [flavin-containing] A; test: Inhibition of human recombinant MAOA expressed in insect cells assessed as oxidation of kynuramine substrate at 500 uM measured after additional enzyme added after 120 mins incubation; details: 2 h; procedure, shortened: as §2
[9] = biological target: T2, Amine oxidase [flavin-containing] B (Homo sapiens, UniProt P27338); test: Inhibition of human recombinant MAOB expressed in insect cells using benzylamine hydrochloride as substrate after 30 mins
T2 sequence (P27338 whole entry): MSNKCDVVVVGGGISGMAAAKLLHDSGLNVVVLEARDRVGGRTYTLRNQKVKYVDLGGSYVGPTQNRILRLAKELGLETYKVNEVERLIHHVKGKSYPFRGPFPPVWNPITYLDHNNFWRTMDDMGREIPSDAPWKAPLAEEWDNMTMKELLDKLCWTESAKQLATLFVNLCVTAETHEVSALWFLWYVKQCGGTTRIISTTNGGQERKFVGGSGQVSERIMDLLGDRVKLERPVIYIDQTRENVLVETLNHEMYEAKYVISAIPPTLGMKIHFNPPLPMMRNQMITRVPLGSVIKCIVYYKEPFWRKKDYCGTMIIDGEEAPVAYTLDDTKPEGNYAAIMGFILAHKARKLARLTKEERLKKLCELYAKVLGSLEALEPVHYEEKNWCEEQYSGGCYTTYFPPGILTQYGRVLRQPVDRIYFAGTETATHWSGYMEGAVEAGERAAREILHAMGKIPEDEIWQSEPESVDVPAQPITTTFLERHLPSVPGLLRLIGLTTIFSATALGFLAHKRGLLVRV
Procedure, shortened: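 Human recombinant MAO-B (0.01 mg/mL) in 0.1 M isotonic phosphate buffer pH 7.4, inhibitor 0–7000 µM, benzylamine 1000 µM final, 30 min at 37 °C. Stopped with perchloric acid; benzaldehyde measured by reverse-phase HPLC with UV 254 nm. IC50 from sigmoidal log dose–response fit; triplicate, mean ± SD.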

[10] = biological target: T1, Amine oxidase [flavin-containing] A; test: Inhibition of human recombinant MAOA expressed in insect cells using kynuramine as substrate at 50 uM preincubated up to 40 mins before kynuramine substrate addition measured after 30 mins; details: 0.5 h
Procedure, shortened: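 MAO-A preincubated at 37 °C in 0.1 M isotonic phosphate buffer pH 7.4 with inhibitor, or buffer control, for […]. Diluted 50-fold into buffer containing kynuramine, then incubated 30 min. Activity is % of control; mean ± SD, n = 3.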

Mus musculus [11] = test: Neurotoxicity in C57BL/6J mouse assessed as effect on serotonin level at 25 mg/kg, sc by HPLC analysis; assay type: toxicity, organism-based; set-up: dose 25 mg/kg, route subcutaneous; details: in vivo; procedure, shortened: as §3
Mus musculus [12] = test: Neurotoxicity in C57BL/6J mouse assessed as increase of striatal GFAP level at 25 mg/kg, sc after 72 hrs by ELISA; assay type: toxicity, organism-based; set-up: dose 25 mg/kg, route subcutaneous; details: in vivo; procedure, shortened: as §4
[13] = biological target: T1, Amine oxidase [flavin-containing] A; test: Inhibition of human recombinant MAOA expressed in insect cells assessed as oxidation of kynuramine substrate measured after additional substrate added after 90 mins incubation; details: 1.5 h
[14] = biological target: T1, Amine oxidase [flavin-containing] A; test: Inhibition of human recombinant MAOA expressed in insect cells assessed as oxidation of kynuramine substrate at 2 mM measured after additional substrate added after 90 mins incubation; details: 1.5 h; procedure, shortened: as §2
[15] = biological target: T1, Amine oxidase [flavin-containing] A; test: Competitive inhibition of human recombinant MAO-A assessed as dissociation constant for enzyme-inhibitor complex by Lineweaver-Burk plot analysis; procedure, shortened: as §1
[16] = biological target: T1, Amine oxidase [flavin-containing] A; test: Inhibition of human recombinant MAOA expressed in insect cells assessed as oxidation of kynuramine substrate at 2 mM measured after additional enzyme added after 120 mins incubation; details: 2 h, 2000 µM; procedure, shortened: as §2
[17] = biological target: T1, Amine oxidase [flavin-containing] A; test: Competitive inhibition of human recombinant MAO-A assessed as dissociation constant for enzyme-inhibitor-substrate complex by Lineweaver-Burk plot analysis; procedure, shortened: as §1

| SMILES | IC50 [4] | Ratio IC50 (Homo sapiens) | IC50 [9] | inhibition (INH) [13] | other results |
| --- | --- | --- | --- | --- | --- |
| C1=CCN(CCc2ccccc2)CC1 | 41.3 µM | 28.7 | 1180 µM |  | IC50 [1]: 45.4 µM; Ki [1]: 9.2 µM; inhibition (INH) [2]: Active; Activity (Mus musculus [3]): Non-toxic; inhibition (INH) [5]: Active; inhibition (INH) [6]: Not Active; Activity (Mus musculus [7]): Non-toxic; inhibition (INH) [8]: Active; inhibition (INH) [10]: Active; Activity (Mus musculus [11]): Non-toxic; Activity (Mus musculus [12]): Non-toxic |
| C1=CCN(CCCc2ccccc2)CC1 | 86.1 µM | 9.4 | 812 µM | Not Active |  |
| c1ccc(CCN2CCCCC2)cc1 [1-PHENETHYLPIPERIDINE] | 757 µM | 1 | 762 µM |  | inhibition (INH) [14]: Active; Ki [15]: 121 µM; inhibition (INH) [16]: Active; Ki [17]: 3680 µM |
| Clc1ccc(CCN2CC=CCC2)c(Cl)c1 | 6.1 µM | 11.1 | 67.2 µM | Not Active |  |
| COc1ccc(CCN2CC=CCC2)cc1OC | 111 µM | 12.3 | 1360 µM | Not Active |  |
| COc1ccc(CCN2CC=CCC2)cc1 | 12 µM | 8 | 96.1 µM | Not Active |  |
